Source: ChEMBL document CHEMBL4616679, “Fragment Screening Hit Draws Attention to a Novel Transient Pocket Adjacent to the Recognition Site of the tRNA-Modifying Enzyme TGT” (J Med Chem, 2020)

Test: Inhibition of Zymomonas mobilis tRNA-guanine transglycosylase expressed in Escherichia coli cells BL21-CodonPlus (DE3)-RIPL in presence of and tRNATyr [-3H]-guanine incubated for 60 mins by liquid scintillation counting based radioactive assay
How it was run: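 Z. mobilis TGT (Strep-tag II removed by thrombin) at 9–150 nM, chosen by expected affinity; tRNA^Tyr held at 1.5 µM with saturating [8-³H]-guanine at 10 µM in 100 mM HEPES pH 7.3, 20 mM MgCl₂, 0.037% (v/v) Tween 20. Four 15 µL aliquots taken at 60 min intervals; guanine incorporation into tRNA read by liquid scintillation counting; Ki from reduction of incorporation rate.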
In the case of `CNc1nc2cc3c(=O)[nH]c(N)nc3cc2[nH]1`, the Ki is reported as 0.058 µM. Compound `CNc1nc2cc3c(=O)[nH]cnc3cc2[nH]1` has a Ki of 7 µM. With `NC(=O)c1ccc2nc(NCCN3CCOCC3)[nH]c2c1` the Ki was 544 µM. For `CNc1nc2cc3c(cc2[nH]1)CNC(N)=N3`, the Ki was 17 µM. `CNc1nc2cc(NC(=N)N)ccc2[nH]1` gave a Ki of 19 µM. With `CC#CC1NC(N)=Nc2cc3nc(NC)[nH]c3cc21` (racemic) the Ki was 48 µM. In the case of `CNC(=O)c1ccc2nc(NCCN3CCOCC3)[nH]c2c1`, the Ki is reported as 264 µM. Compound `NNC(=O)c1ccc2nc(NCCN3CCOCC3)[nH]c2c1` has a Ki of 282 µM. With `CNC(=O)c1ccc2nc(NC)[nH]c2c1` the Ki was 270 µM. For `CNc1nc2ccc(C(N)=O)cc2[nH]1`, the Ki was 300 µM. Work on `CNc1nc2ccc(C(=O)NN)cc2[nH]1` yielded a Ki of 283 µM. Work on `Nc1nc2cc3[nH]c(NCCN4CCOCC4)nc3cc2c(=O)[nH]1` yielded a Ki of 0.006 µM. For `N=C(N)Nc1ccc2[nH]c(NCCN3CCOCC3)nc2c1`, the Ki was 58 µM.
